Key:
Type in all cases: ADME
Cytochrome P450 2C19 [1] = target: T1, Cytochrome P450 2C19 (Homo sapiens, UniProt P33261); experiment: (§1) Activity of human CYP2C19 expressed in microsomes isolated from baculovirus infected insect cell assessed as enzyme-mediated 2-mercapto-3-(4-((6-methoxy-1-methyl-1H-benzo[d]imidazol-2-yl)methoxy)phenyl)propanoic acid formation at 20 uM after 2 hrs by radio-HPLC/LC-MS/MS analysis in presence of NADPH-generating system
Method in brief: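 Baculovirus/insect-cell microsomes expressing single human CYPs, 1 mg/ml protein, with 50 mM potassium phosphate (pH 7.4) or 100 mM Tris-HCl (pH 7.5). NADPH-generating system: 2 mM NADP⁺, 20 mM glucose 6-phosphate, 2 units/ml G6PDH, 10 mM MgCl₂. [¹⁴C]rivoglitazone at 20 μM, 2 h at 37°C with shaking. Control used insect-cell control supersomes. Stopped with acetonitrile; supernatant concentrated under nitrogen; metabolites analysed by radio-HPLC, LC-MS and LC-MS/MS.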

Cytochrome P450 3A5 [2] = target: T2, Cytochrome P450 3A5 (Homo sapiens, UniProt P20815); experiment: (§2) Activity of human CYP3A5 expressed in microsomes isolated from baculovirus infected insect cell assessed as enzyme-mediated (2S,3S,4S,5R,6R)-3,4,5-trihydroxy-6-(5-(4-((6-methoxy-1-methyl-1H-benzo[d]imidazol-2-yl)methoxy)benzyl)-2,4-dioxothiazolidin-3-yl)tetrahydro-2H-pyran-2-carboxylic acid formation at 20 uM after 2 hrs by radio-HPLC/LC-MS/MS analysis in presence of UDPGA and UDPGA/SAM
T2 sequence (P20815 whole entry): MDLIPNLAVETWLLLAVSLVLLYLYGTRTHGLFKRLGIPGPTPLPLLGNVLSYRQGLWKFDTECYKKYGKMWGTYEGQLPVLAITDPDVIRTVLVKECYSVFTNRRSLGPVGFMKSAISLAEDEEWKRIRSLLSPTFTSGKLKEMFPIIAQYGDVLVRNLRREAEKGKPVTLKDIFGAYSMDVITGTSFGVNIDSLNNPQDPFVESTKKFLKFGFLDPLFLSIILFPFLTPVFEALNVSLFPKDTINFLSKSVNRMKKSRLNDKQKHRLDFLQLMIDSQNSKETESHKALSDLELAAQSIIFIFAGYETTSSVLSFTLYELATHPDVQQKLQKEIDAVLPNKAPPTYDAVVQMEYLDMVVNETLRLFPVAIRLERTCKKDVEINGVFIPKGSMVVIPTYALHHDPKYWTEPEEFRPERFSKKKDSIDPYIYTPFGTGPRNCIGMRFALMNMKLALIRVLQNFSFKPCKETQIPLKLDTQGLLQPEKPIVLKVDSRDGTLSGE

Cytochrome P450 2C19 [3] = target: T1, Cytochrome P450 2C19; experiment: Activity of human CYP2C19 expressed in microsomes isolated from baculovirus infected insect cell assessed as enzyme-mediated 3-(4-((6-methoxy-1-methyl-1H-benzo[d]imidazol-2-yl)methoxy)phenyl)-2-(methylthio)propanoic acid formation at 20 uM after 2 hrs by radio-HPLC/LC-MS/MS analysis in presence of NADPH-generating system/SAM and UDPGA/SAM
[4] = target: T3, UDP-glucuronosyltransferase 1A3 (Homo sapiens, UniProt P35503); experiment: Activity of human UGT1A3 expressed in microsomes isolated from baculovirus infected insect cell assessed as enzyme-mediated 3-(4-((6-methoxy-1-methyl-1H-benzo[d]imidazol-2-yl)methoxy)phenyl)-2-(methylsulfinyl)propanamide formation at 20 uM after 4 hrs by radio-HPLC/LC-MS/MS analysis in presence of NADPH-generating system/SAM
T3 sequence (P35503 whole entry): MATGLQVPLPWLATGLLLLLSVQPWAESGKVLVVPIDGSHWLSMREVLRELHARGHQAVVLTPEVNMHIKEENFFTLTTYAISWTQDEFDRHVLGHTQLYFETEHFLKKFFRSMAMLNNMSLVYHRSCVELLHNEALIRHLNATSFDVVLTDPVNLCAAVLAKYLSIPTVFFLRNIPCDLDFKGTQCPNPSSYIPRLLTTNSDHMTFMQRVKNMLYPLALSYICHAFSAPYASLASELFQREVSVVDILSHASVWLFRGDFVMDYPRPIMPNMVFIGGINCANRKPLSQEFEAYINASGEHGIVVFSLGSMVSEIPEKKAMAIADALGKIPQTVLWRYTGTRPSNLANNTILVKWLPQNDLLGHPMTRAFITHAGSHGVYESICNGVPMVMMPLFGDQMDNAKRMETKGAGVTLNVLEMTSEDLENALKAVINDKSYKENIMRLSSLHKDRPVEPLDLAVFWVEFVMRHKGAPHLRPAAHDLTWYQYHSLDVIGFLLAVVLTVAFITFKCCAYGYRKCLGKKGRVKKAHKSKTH

Cytochrome P450 3A5 [5] = target: T2, Cytochrome P450 3A5; experiment: Activity of human CYP3A5 expressed in microsomes isolated from baculovirus infected insect cell assessed as enzyme-mediated (2S,3S,4S,5R,6R)-6-((1-carboxy-2-(4-((6-methoxy-1-methyl-1H-benzo[d]imidazol-2-yl)methoxy)phenyl)ethylthio)carbonylamino)-3,4,5-trihydroxytetrahydro-2H-pyran-2-carboxylic acid formation at 20 uM after 2 hrs by radio-HPLC/LC-MS/MS analysis in presence of NADPH-generating system/SAM
Cytochrome P450 3A4 = Cytochrome P450 3A4 (Homo sapiens, UniProt P08684); experiment: as §2, with “CYP3A4” for “CYP3A5”
Chain of Cytochrome P450 3A4 (P08684 whole entry): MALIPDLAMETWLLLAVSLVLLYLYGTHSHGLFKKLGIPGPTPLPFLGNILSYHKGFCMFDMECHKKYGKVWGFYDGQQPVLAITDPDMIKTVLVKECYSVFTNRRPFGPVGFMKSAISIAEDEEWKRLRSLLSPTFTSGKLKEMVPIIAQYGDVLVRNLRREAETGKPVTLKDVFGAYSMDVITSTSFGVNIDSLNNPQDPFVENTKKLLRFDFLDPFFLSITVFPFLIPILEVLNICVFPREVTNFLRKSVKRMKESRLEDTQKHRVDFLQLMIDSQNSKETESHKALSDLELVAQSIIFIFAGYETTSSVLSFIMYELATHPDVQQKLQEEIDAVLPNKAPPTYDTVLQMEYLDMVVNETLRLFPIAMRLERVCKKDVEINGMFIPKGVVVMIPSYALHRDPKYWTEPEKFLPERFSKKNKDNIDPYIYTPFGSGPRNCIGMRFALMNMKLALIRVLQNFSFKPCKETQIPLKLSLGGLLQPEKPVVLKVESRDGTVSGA

[6] = target: T4, UDP-glucuronosyltransferase 2B7 (Homo sapiens, UniProt P16662); experiment: (§3) Activity of human UGT2B7 expressed in microsomes isolated from baculovirus infected insect cell assessed as enzyme-mediated 5-(4-((6-methoxy-1H-benzo[d]imidazol-2-yl)methoxy)benzyl)thiazolidine-2,4-dione formation at 20 uM after 4 hrs by radio-HPLC/LC-MS/MS analysis in presence of NADPH-generating system and NADPH-generating system/SAM in presence of UDPGA and UDPGA/SAM
T4 sequence (P16662 whole entry): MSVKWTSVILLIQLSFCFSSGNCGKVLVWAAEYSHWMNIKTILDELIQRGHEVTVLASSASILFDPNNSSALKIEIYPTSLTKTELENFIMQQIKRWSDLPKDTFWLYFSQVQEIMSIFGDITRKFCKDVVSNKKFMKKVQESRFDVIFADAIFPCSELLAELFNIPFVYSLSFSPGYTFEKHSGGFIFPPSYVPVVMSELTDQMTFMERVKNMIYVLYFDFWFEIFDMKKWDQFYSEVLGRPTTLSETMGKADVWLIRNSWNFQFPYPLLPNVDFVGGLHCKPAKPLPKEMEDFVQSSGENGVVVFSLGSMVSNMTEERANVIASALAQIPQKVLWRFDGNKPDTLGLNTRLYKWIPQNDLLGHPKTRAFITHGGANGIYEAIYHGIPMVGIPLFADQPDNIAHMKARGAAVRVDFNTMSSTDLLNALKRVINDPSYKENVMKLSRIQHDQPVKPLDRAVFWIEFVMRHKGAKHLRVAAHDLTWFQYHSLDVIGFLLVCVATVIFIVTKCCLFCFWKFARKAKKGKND

Cytochrome P450 2D6 [7] = target: T5, Cytochrome P450 2D6 (Homo sapiens, UniProt P10635); experiment: as §2, with “CYP2D6” for “CYP3A5”
T5 sequence (P10635 whole entry): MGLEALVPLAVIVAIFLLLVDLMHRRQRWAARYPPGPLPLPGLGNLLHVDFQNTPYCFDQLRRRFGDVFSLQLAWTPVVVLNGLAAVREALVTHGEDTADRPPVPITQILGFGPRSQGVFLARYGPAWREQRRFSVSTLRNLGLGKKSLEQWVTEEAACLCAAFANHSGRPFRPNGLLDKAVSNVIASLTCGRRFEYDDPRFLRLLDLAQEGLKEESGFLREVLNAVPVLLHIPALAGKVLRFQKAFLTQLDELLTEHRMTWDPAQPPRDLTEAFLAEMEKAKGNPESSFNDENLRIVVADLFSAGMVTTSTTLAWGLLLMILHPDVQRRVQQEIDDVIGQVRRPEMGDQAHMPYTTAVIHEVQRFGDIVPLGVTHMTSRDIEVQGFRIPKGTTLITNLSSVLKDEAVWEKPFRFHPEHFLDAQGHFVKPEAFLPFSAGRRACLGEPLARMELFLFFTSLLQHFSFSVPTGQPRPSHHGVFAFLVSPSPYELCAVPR

Cytochrome P450 2D6 [8] = target: T5, Cytochrome P450 2D6; experiment: as §1, with “CYP2D6” for “CYP2C19”
Method in brief: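 Baculovirus-insect-cell microsomes expressing the human CYP (1 mg/ml protein) were incubated with [14C]rivoglitazone (20 μM) in 50 mM potassium phosphate (pH 7.4) or 100 mM Tris-HCl (pH 7.5) with an NADPH-generating system (2 mM NADP+, 20 mM glucose 6-phosphate, 2 units/ml G6PDH, 10 mM MgCl2) for 2 h at 37°C. Insect-cell control supersomes served as the control. Reactions were stopped with acetonitrile, and the concentrated supernatants were analysed by radio-HPLC, LC-MS and LC-MS/MS.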

Cytochrome P450 2D6 [9] = target: T5, Cytochrome P450 2D6; experiment: as §3, with “human CYP2D6” for “human UGT2B7”, “after 2” for “after 4”, “system/SAM” for “system/SAM in presence of UDPGA and UDPGA/SAM”
Cytochrome P450 3A5 [10] = target: T2, Cytochrome P450 3A5; experiment: as §1, with “CYP3A5” for “CYP2C19”
Method in brief: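 cDNA-expressed human CYP3A5 in baculovirus-insect-cell microsomes (1 mg/ml protein) was incubated with [¹⁴C]rivoglitazone (20 μM) in 50 mM potassium phosphate (pH 7.4) or 100 mM Tris-HCl (pH 7.5). NADPH-generating system: 2 mM NADP⁺, 20 mM glucose 6-phosphate, 2 units/ml G6PDH, 10 mM MgCl₂. Incubation ran 2 h at 37°C with shaking; insect-cell control supersomes served as control. Acetonitrile stop, supernatant concentrated, then radio-HPLC, LC-MS and LC-MS/MS.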

T1 sequence (P33261 whole entry): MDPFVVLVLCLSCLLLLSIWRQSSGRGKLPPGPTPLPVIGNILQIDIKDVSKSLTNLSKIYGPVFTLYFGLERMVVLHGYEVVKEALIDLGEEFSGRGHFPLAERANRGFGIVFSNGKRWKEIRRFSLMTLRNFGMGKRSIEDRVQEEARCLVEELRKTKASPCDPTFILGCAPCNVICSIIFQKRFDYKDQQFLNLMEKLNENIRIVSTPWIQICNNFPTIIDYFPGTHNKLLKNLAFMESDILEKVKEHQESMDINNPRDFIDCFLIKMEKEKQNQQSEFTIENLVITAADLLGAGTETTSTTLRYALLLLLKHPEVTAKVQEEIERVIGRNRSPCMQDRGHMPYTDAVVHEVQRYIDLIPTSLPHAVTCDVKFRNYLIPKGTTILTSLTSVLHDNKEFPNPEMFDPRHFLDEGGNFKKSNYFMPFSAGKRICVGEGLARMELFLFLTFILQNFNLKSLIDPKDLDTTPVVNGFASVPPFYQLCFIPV

In the case of `COc1ccc2nc(COc3ccc(C[14CH]4SC(=O)NC4=O)cc3)n(C)c2c1.Cl` (racemic), the Drug metabolism (Cytochrome P450 2C19 [1]) is reported as “metabolite_detected”, the Drug metabolism (Cytochrome P450 3A5 [2]) is reported as “metabolite_not_detected” and the Drug metabolism (Cytochrome P450 2C19 [3]) is reported as “metabolite_not_detected”. For the same molecule, the Drug metabolism [4] was “metabolite_not_detected”, the Drug metabolism (Cytochrome P450 3A5 [5]) was “metabolite_not_detected” and the Drug metabolism (Cytochrome P450 3A4) was “metabolite_not_detected”. For the same molecule, the Drug metabolism [6] was “metabolite_not_detected”, the Drug metabolism (Cytochrome P450 2D6 [7]) was “metabolite_not_detected” and the Drug metabolism (Cytochrome P450 2D6 [8]) was “metabolite_detected”. The Drug metabolism (Cytochrome P450 2D6 [9]) was “metabolite_detected” and the Drug metabolism (Cytochrome P450 3A5 [10]) was “metabolite_detected”.

— ChEMBL document CHEMBL3526048, “In vitro metabolism of rivoglitazone, a novel peroxisome proliferator-activated receptor γ agonist, in rat, monkey, and human liver microsomes and freshly isolated hepatocytes” (Drug Metab Dispos, 2011)
